A selection: hits, their analogues and other compounds. The true share with any hit is near 2.3%.
HGIII-sPLA2 inh: Inhibits HGIII-sPLA2 liposome hydrolysis, primary screen. inhibition, % at 12.2 µM. QFRET BODIPY PC-A2 liposome hydrolysis, fluorescence. 370,000 compounds, 0.56% hits. Q9NZ20;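 active = inhibition above mean plus 3 SD of compounds lying within the high and low control bounds, cut at about 19% in these data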;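 also: 0% = median of test compound wells and 100% = no enzyme DMSO wells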
Target sequence (Q9NZ20 whole entry, looked up): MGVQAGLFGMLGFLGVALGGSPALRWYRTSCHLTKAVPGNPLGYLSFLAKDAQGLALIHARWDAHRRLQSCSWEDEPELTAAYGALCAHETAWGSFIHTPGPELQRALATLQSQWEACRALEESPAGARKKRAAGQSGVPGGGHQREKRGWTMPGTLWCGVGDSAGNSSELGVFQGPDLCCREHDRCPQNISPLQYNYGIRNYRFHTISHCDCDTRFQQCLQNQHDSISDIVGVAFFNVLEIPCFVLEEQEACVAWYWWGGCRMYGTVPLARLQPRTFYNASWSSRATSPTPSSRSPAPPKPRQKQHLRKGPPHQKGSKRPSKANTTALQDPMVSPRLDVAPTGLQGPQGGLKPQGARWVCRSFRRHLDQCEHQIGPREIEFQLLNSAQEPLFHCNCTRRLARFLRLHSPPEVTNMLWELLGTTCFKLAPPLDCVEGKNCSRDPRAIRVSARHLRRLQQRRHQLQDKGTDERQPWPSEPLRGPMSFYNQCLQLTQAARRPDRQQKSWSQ
Calb FLC: affects C. albicans growth with fluconazole; C. albicans CaCi-2 + fluconazole, Alamar Blue growth, 48 h; growth inhibition, % (no concentration beside the values); 300,000 compounds, 0.57% hits; AID 1979;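 active = growth inhibition above about 58% in most replicates, limit read from the data, passing the limit was not always enough; inconclusive = exactly half the replicates above a set limit; inactive = most replicates below a set limit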;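 also: all wells also contain fluconazole at 8 µg/ml as a sub-toxic cotreatment; 0% = median of DMSO wells and 100% = median of geldanamycin control wells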
ARFGAP1 inhibitor: inhibits rat ARF GTPase activating protein 1 | Q62848 | Arfgap1-stimulated ARF1 GTP hydrolysis, GDP FP detection | inhibition, % at 16.5 µM | 360,000 compounds, 0.26% hits;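 active = inhibition above a per-plate limit, mean inhibition of low control wells plus 3 SD, cut at about 25% in these data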;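 also: 0% = DMSO wells with enzyme and 100% = wells lacking Arfgap1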
Target sequence (Q62848 1-136 limits assumed): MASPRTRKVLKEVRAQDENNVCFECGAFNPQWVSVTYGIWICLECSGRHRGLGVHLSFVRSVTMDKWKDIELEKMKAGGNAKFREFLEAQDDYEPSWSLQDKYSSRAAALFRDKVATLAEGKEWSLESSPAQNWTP
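system = rat Arfgap1 catalytic domain, aa 1-136 | technique = FP, GDP Alexa 633 tracer displaced from anti-GDP antibody, 620/688 nm | compound = one concentration, 16.5 µM, DMSO 1.26% | medium = HEPES-based buffer, pH 7.5 | timing = compound-enzyme preincubation 20 min, reaction 120 min, detection 60 min, 25 °C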
ASAP1 inh: inhibitors of human ASAP1 ArfGAP activity; Q9ULH1; ASAP1-stimulated ARF1 GTP hydrolysis, GDP FP detection; inhibition, % at 16.5 µM; 360,000 compounds, 0.19% hits; AID 624377; in the data active = inhibition above about 25%;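 also: 0% = vehicle with enzyme and substrate and 100% = no enzyme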
SKKanGAS inh: inhibitors of SKKanGAS S. pyogenes growth in kanamycin (SK-promoter or general growth effect); BacTiter-Glo, 6 h; inhibition, % at 7.5 µM; 300,000 compounds, 1.3% hits; AID 1662;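 active = mean replicate score, as percent of positive control median, at least 50; inconclusive = mean below 50 but one replicate at or above 50; inactive = mean and every replicate below 50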;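 also: strain carries kanamycin resistance gene driven by streptokinase promoter and grows in 40 µg/ml kanamycin; loss of luminescence reflects streptokinase promoter inhibition or plain growth inhibition; 0% = median of DMSO wells and 100% = positive control at its reference dose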
Numbers without * were called inactive; ? = inconclusive; / = not tested or not shown.

SMILES | HGIII-sPLA2 inh | Calb FLC | ARFGAP1 inhibitor | ASAP1 inh | SKKanGAS inh
C=CCCC1CN(Cc2ccc(OC)cc2)S(=O)(=O)c2c(Oc3ccc(C)cc3)cccc2O1 (centres undefined) | -2 | / | 5 | 7 | /
CCOc1ccc(CNc2ccc(CNc3ncn[nH]3)cc2)cc1 | -11 | 102* | 4 | 6 | -2
C#CCNC(=O)c1ccc(OCc2ccccc2)cc1Cl | 10 | -46 | 8 | -7 | 1
Nc1ccc(C(=O)c2cccs2)cc1[N+](=O)[O-] | 1 | 126* | -2 | 6 | 5
Cc1ccc(C(=O)Nc2nnc(S(=O)(=O)N3CCN(c4ccc(F)cc4)CC3)s2)cc1 | 8 | 3 | -9 | 3 | 54*
CC(=O)NC(c1ccc(C)cc1)c1cc([N+](=O)[O-])c2cccnc2c1O (centres undefined) | 6 | 109* | 16 | 20 | ?
N#C/C(=C/c1ccc(N2CCCCCC2)o1)c1ccc(F)cc1 | / | 7 | / | / | 65*
COc1ccc(CSc2nnc(SCC(=O)Nc3ccc(S(N)(=O)=O)cc3)s2)cc1 | 17 | / | / | / | /
O=C(CSc1nnc(-c2cnccn2)n1-c1ccccc1)c1ccc(F)cc1 | -33 | / | / | / | /
O=C(Nc1cc(F)cc(F)c1)c1ccc(NCCCN2CCCCCC2)c([N+](=O)[O-])c1 | -5 | 98* | 15 | -1 | -2
CCN(CC)c1ccc(N=Cc2ccc([N+](=O)[O-])o2)cc1 | 19 | 91* | -25 | -31 | 19
NC(=O)CCCn1c(C(=O)c2cc(Cl)c(N)c(Cl)c2)c2ccc([N+](=O)[O-])cc2[n+]1[O-] | -11 | 44 | -13 | 3 | 69*
O=C(COc1ccc(F)cc1)Nc1nc(-c2ccccn2)cs1 | 6 | 90* | 0 | -17 | 69*
CCOc1ccc(/C=N/Nc2cc(N3CCOCC3)nc(C)n2)c(O)c1 | 8 | 31 | -1 | 7 | 65*
COc1ccc(Oc2nc(C(F)(F)F)nc3ccccc23)cc1 | 9 | 3 | -17 | 5 | 52*
Cn1c(-c2c(N)n(-c3ccccc3)c3nc4ccccc4nc23)nc2ccccc21 | 2 | 15 | 16 | -4 | -19
CCCCCC(=O)Cc1cc(O)cc2c1C(=O)Oc1cc(O)c(C(=O)O)c(CCCCC)c1O2 | / | -6 | / | / | 71*
O=C1NC[C@H](CCCCN2C[C@H](Cc3ccc(O)cc3)N(CCC3CCCCC3)C(=O)C2=O)N(CCC2CCCCC2)C1=O | 9 | / | 6 | -11 | /
O=C(Cn1nc(-c2ccccc2)ccc1=O)Nc1ccc(-n2cnnn2)cc1 | -6 | -3 | 23 | 2 | -10
Cc1cccc(CSc2nc(N)c(C#N)c(-c3cccs3)c2C#N)c1 | -9 | 1 | -2 | -14 | 59*
CCNC(=O)C[C@H]1CC[C@H]2[C@@H](COc3ccc(NC(=O)Nc4ccccc4)cc3C(=O)N2C)O1 | -14 | / | / | / | /
CCNS(=O)(=O)c1ccc(NC(=O)c2cccnc2)cc1 | -3 | 100* | 16 | -5 | /
CN1C(=O)[C@@]2(O[C@H]3C=CC=CN3C3=C2C(=O)CCC3)c2cccc(Br)c21 | 10 | / | -13 | -9 | /
Cc1ccccc1N1CCN(S(=O)(=O)c2nnc(NC(=O)c3ccc(F)cc3)s2)CC1 | 0 | -12 | 4 | -9 | 34
O=C(Nc1c(-c2ccc(F)cc2)nc2ncccn12)c1ccc(F)cc1 | 0 | / | / | / | /
SMILES | HGIII-sPLA2 inh | Calb FLC | ARFGAP1 inhibitor | ASAP1 inh | SKKanGAS inh
O=C(/C=C(\Nc1cccc(Cl)c1)c1ccccc1)c1ccccc1 | -3 | / | 1 | -5 | /
O=C(COn1nnc2ccc(C(F)(F)F)cc21)Nc1nnc(-c2ccccc2)o1 | -9 | 9 | -7 | 1 | 91*
O=C(NCc1ccccc1)C(=O)Nc1nc(C23CC4CC(CC(C4)C2)C3)cs1 | -4 | 13 | -6 | 1 | 102*
Cc1nn(-c2ccccc2)c2c1C(c1ccc(O)c(O)c1)N1C(=N2)C(Nc2ccccc2)=Nc2ccccc21 (centres undefined) | -17 | -2 | 1 | 2 | 88*
Cc1ccc2nc(N/N=C\c3ccc([N+](=O)[O-])o3)nc(-c3ccccc3)c2c1 | 5 | -2 | 0 | -4 | 100*
CC(=O)c1c(O)c2ccccc2n(C)c1=O | 2 | -24 | 0 | -8 | 18
CCc1ccc2c(c1)/C(=C/C(=O)c1cccs1)C(=O)N2 | 11 | 98* | 8 | -2 | -7
COc1cccc(Oc2cn[nH]c2-c2ccc(OCC(=O)NN)cc2O)c1 | -20 | -11 | 2 | 10 | 13
Cc1ccc(C(=O)N2CCOCC2)cc1S(=O)(=O)N1CCOCC1 | 9 | 1 | 11 | 6 | 51*
C#CCOc1ccccc1C(=O)NNc1ccc([N+](=O)[O-])cc1[N+](=O)[O-] | 0 | / | 7 | 2 | /
Cc1cc(=O)oc2c3c(cc(OCC(=O)NC4CC4)c12)OC(C)(C)CC3 | 4 | -6 | -1 | 9 | 88*
COC(=O)C1=C(C)N(C)C(=NCc2ccc3c(c2)OCO3)NC1c1ccccc1 (centres undefined) | -1 | / | 3 | 1 | /
COc1cccc(-c2cc3nc(NCCN4CCCC4)n(C)c(=O)c3s2)c1 | 5 | / | -7 | -22 | /
Cc1[nH]nc2c1C(c1ccccc1)N(c1ccccc1)C2=O (centres undefined) | -1 | / | 0 | 7 | /
Cc1cc(SCC(=O)N/N=C/c2ccc(O)c(O)c2O)c(C)cc1Br | 32* | 107* | 13 | 0 | 69*
O=C(Nc1ncc([N+](=O)[O-])s1)c1cccs1 | 9 | 108* | 2 | 5 | 8
Fc1cccc(-n2cc(-c3ccccc3)c3c(=S)nc[nH]c32)c1 | -12 | 101* | -7 | 12 | 84*
COc1cccc(C(=O)OCC(=O)Nc2nnc(-c3ccccc3)o2)c1 | -7 | -3 | 9 | 0 | 68*
Cc1cccc(Cc2cnc(NC(=O)c3ccc(C)o3)s2)c1 | -8 | 1 | 9 | 2 | 77*
COC(=O)C1(F)C(=O)NC(=O)NC1OC (centres undefined) | -1 | / | -5 | -3 | /
COc1cc(/C=N/Nc2ccc([N+](=O)[O-])cc2S(=O)(=O)N2CCOCC2)cc(OC)c1OC | -3 | 3 | 2 | 6 | 7
O=C1N(c2ccccc2)CC2CC(c3ccccc3)N3CCCC123 (centres undefined) | 12 | / | / | / | /
CC(C)NC(=O)Cn1c(-c2cncs2)nc2ccccc21 | -4 | / | / | / | /
O=C(N/N=C/c1cc(Br)c(O)c(Br)c1)c1cc2c(ccc3ccccc32)o1 | -6 | 109* | -17 | -11 | /
O=S1(=O)c2ccc(Br)cc2OC[C@H](Cc2ccccc2)N1Cc1cn(CCC2OCCO2)nn1 | -8 | / | / | / | /
Cc1ccc(N2CCN(S(=O)(=O)c3nnc(NC(=O)c4ccco4)s3)CC2)cc1 | -8 | -8 | -3 | 15 | 30
N#Cc1ccccc1N1CCN(C(=O)C2CCN(c3ncnc4c3sc3cccc(F)c34)CC2)CC1 | -5 | / | / | / | /
CS(=O)(=O)Nc1ccc(C2=NN(C(=O)C3CCCCC3)C(c3cccs3)C2)cc1 (centres undefined) | -34 | -16 | 1 | -2 | 83*
CC(C)C[C@H]1CN=C(Nc2ccccc2)N1CCCC1CCCCC1 | -5 | 77* | 5 | -6 | 10

Source: PubChem BioAssay (several laboratories)
